Measured values as given in paper PMC8451793 (Journal of Orthopaedic Research, 2020).

Legend:
[1] = tested on: CLK-mediated phosphorylation of SRSF1, SRSF4, SRSF5, SRSF6 in rTDSCs and hMSCs; assay: Western blot of phospho-SRSFs; format: cell-based, human, rat
In short: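 rTDSCs treated with test compound or DMSO for 24 h at 37°C, 5% CO2. Total protein extracted in RIPA buffer. Phospho-SRSF levels detected by Western blot with specific primary and secondary antibodies.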

[2] = tested on: hMSCs and rTDSCs; assay: Tenocyte differentiation, immunostaining for tenocyte markers; format: cell-based, human, rat
In short: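 Cells incubated at 37°C, 5% CO2 with test compound across a dose range or DMSO; rTDSCs treated 4 days (representative images at 1.5 μM). Fixed and immunostained for SCXA, TNMD, TNC, MKX, THBS4 and type I/III collagens; secondary antibody alone as negative control; BMP + FGF as positive control. High-content imaging; percent of total cells marker-positive; n = 4, mean ± SD.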

COc1ccc2c(c1)[nH]c1c(C)nccc12 [harmine]
CLK-mediated phosphorylation of SRSF1, SRSF4, SRSF5 and SRSF6 [1]: no effects | Potency in promoting tenocyte differentiation relative to SM04755 [2]: less potent than SM04755
